How the values were obtained:
[1] = tested on: G361 melanoma cells; experiment: G361 melanoma cell proliferation; type: cell-based; details: Homo sapiens, G-361, read-out: IC50, inhibition of G361 cell proliferation
[2] = tested on: UACC-62-R cells; experiment: PLX4720-resistant UACC-62-R melanoma cell proliferation; type: cell-based, human
Outline: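 The PLX4720-resistant UACC-62-R line was derived by sustained culture in low-dose PLX4720. It was maintained in 20 μM PLX4720, with medium replenished twice weekly. Proliferation was tracked as IncuCyte confluence and IC50 was derived for resistant and wild-type cells.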

| IC50 [1] [µM] | IC50 ([2]; Homo sapiens, read-out: IC50, inhibition of UACC-62-R cell proliferation) [µM] | SMILES | resistance of UACC-62-R relative to UACC-62-WT cells ([2]; proliferation in presence of PLX4720) |
| --- | --- | --- | --- |
| 38 | – | C=CCc1ccc(O)c(-c2cc(CC=C)ccc2O)c1 [MGN, magnolol] | – |
| – | 26.2 | CCCS(=O)(=O)Nc1ccc(F)c(C(=O)c2c[nH]c3ncc(Cl)cc23)c1F [PLX4720] | approximately six times more resistant |
